From ChEMBL document CHEMBL2203279, “Synthesis and pharmacokinetic profile of rhein- boswellic acid conjugate” (Bioorg Med Chem Lett, 2012)

What was measured:
[1] = Drug excretion in po dosed Wistar rat feces assessed as boswellic acid up to 24 hrs; type: ADME, organism-based; details: in vivo
Summary of the method: (§1)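 Wistar rats given prodrug 2.5 mg in 0.5 mL saline orally after overnight fast; urine and feces collected from metabolic cages at intervals over 24 h and pooled. Urine diluted 10-fold and feces 100-fold in phosphate buffer pH 7.4, then analysed by RP-HPLC for intact prodrug, rhein and boswellic acid as percent.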

[2] = Drug excretion in po dosed Wistar rat feces up to 24 hrs; type: ADME, organism-based; details: faeces, read-out: Drug excretion; summary of the method: as §1
[3] = Drug excretion in po dosed Wistar rat feces assessed as rhein up to 24 hrs; type: ADME, organism-based; details: in vivo; summary of the method: as §1
[4] = Drug excretion in po dosed Wistar rat urine assessed as rhein up to 24 hrs; type: ADME, organism-based; details: in vivo; summary of the method: as §1
[5] = Drug excretion in po dosed Wistar rat urine assessed as boswellic acid up to 24 hrs; type: ADME, organism-based; details: in vivo; summary of the method: as §1
[6] = Drug excretion in po dosed Wistar rat urine up to 24 hrs; type: ADME, organism-based; details: read-out: Drug excretion; summary of the method: as §1
Blood [7] = assay: Prodrug conversion in po dosed Wistar rat blood assessed as boswellic acid production from 4 to 7 hrs; type: ADME, organism-based; details: in vivo
Summary of the method: (§2)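 Overnight-fasted Wistar rats (water allowed) given prodrug 2.5 mg in 0.5 mL saline orally. Blood taken by retro-orbital puncture at intervals over up to 8 h, processed by methanol protein precipitation and centrifugation, and analysed by RP-HPLC for intact prodrug, rhein and boswellic acid, expressed as percent of administered dose.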

Blood [8] = assay: Prodrug conversion in po dosed Wistar rat blood assessed as rhein production from 4 to 7 hrs; type: ADME, organism-based; details: in vivo; summary of the method: as §2
Blood [9] = assay: Drug uptake in po dosed Wistar rat blood at 7 hrs; type: ADME, organism-based; details: in vivo; summary of the method: as §2
Blood [10] = assay: Drug uptake in po dosed Wistar rat blood at 5 hrs; type: ADME, organism-based; details: in vivo; summary of the method: as §2
Blood [11] = assay: Drug uptake in po dosed Wistar rat blood at 6 hrs; type: ADME, organism-based; details: in vivo; summary of the method: as §2
Blood [12] = assay: Drug uptake in po dosed Wistar rat blood at 4 hrs; type: ADME, organism-based; details: in vivo; summary of the method: as §2
Blood [13] = assay: Drug uptake in po dosed Wistar rat blood at 3 hrs; type: ADME, organism-based; details: in vivo; summary of the method: as §2
Blood [14] = assay: Drug uptake in po dosed Wistar rat blood at 2 hrs; type: ADME, organism-based; details: in vivo; summary of the method: as §2
Plasma = assay: Prodrug conversion in 80% human plasma assessed as half life of hydrolysis; type: ADME, cell-free
Summary of the method: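 80% human plasma prepared in 0.05 M phosphate buffer pH 7.4; prodrug methanol stock (250 µg/mL) mixed 1:1 with plasma and incubated at 37 ± 0.5 °C over 7 h. At intervals, centrifuged cold, supernatant protein-precipitated with methanol, recentrifuged, filtered and analysed by RP-HPLC for residual prodrug and released rhein/boswellic acid. Rate constant from log residual prodrug vs time; triplicate.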

Intestine = assay: Prodrug conversion in rat small intestine homogenate assessed as half life of hydrolysis; type: ADME, tissue-based; details: tissue homogenate
Summary of the method: (§3)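 Prodrug solution in buffer (250 µg/mL) added to rat stomach or small intestinal homogenate pre-equilibrated at 37 ± 0.5 °C. Samples taken at intervals, centrifuged, supernatant filtered and analysed by RP-HPLC at 211 nm for residual prodrug and released rhein/boswellic acid. Rate constant from log residual prodrug vs time slope; triplicate, mean rate constant.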

Stomach = assay: Metabolic stability in rat stomach homogenate; type: ADME, tissue-based; details: tissue homogenate; summary of the method: as §3
[15] = Prodrug conversion in phosphate buffer assessed as half life of hydrolysis at pH 7.4; type: physicochemical
Summary of the method: (§4)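 Prodrug (10 mg) incubated in aqueous buffer (HCl pH 1.2 or phosphate pH 7.4) at 37 ± 0.5 °C, stirred at 100 rpm; aliquots withdrawn with medium replacement at intervals up to 7 h. Residual prodrug and released rhein/boswellic acid quantified by RP-HPLC at 211 nm. First-order rate constant from slope of log residual prodrug vs time; triplicate, mean taken.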

[16] = Chemical stability of the compound in HCl buffer at pH 1.2; type: physicochemical; summary of the method: as §4
[17] = n-Octanol-phosphate buffer partition coefficient, log P of the compound at pH 7.4; type: physicochemical
Summary of the method: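 Partition coefficient measured between n-octanol and phosphate buffer pH 7.4, with concentrations read by UV–visible spectrophotometry.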

Drug excretion [1]	dose excreted at 24 h [2]	Drug excretion [3]	Drug excretion [4]	Drug excretion [5]	dose excreted at 24 h [6]	Drug metabolism (Blood [7])	Drug metabolism (Blood [8])	Drug uptake (Blood [9])	Drug uptake (Blood [10])	Drug uptake (Blood [11])	Drug uptake (Blood [12])	Drug uptake (Blood [13])	Drug uptake (Blood [14])	t1/2 (Plasma)	t1/2 (Intestine)	Stability (Stomach)	t1/2 [15]	Stability [16]	logD [17]	Structure (SMILES)
4.59%	3.1%	Not Active	7.1%	8.9%	6.2%	Active	Active	3.4%	22%	12%	34.5%	70.43%	93.6%	3.102 h	2.672 h	Stable	3.205 h	Stable	2.57	CC1(C)CC[C@]2(C)CC[C@]3(C)C(=CC[C@@H]4[C@@]5(C)CC[C@@H](O)[C@](C)(C(=O)Oc6cccc7c6C(=O)c6c(OC(=O)[C@@]8(C)[C@H](O)CC[C@@]9(C)[C@H]8CC[C@]8(C)[C@@H]9CC=C9[C@@H]%10CC(C)(C)CC[C@]%10(C)CC[C@]98C)cc(C(=O)O)cc6C7=O)[C@@H]5CC[C@]43C)[C@@H]2C1
																			0.24	O=C(O)c1cc(O)c2c(c1)C(=O)c1cccc(O)c1C2=O [RHEIN]
